Test results from ChEMBL document CHEMBL1773031, “Maklamicin, an antibacterial polyketide from an endophytic Micromonospora sp” (J Nat Prod, 2011).
In brackets after ≈: the same amount, converted by molar mass.

Tests used:
Escherichia coli = assay: Antimicrobial activity against Escherichia coli NIH-JC2 after 20 hrs by microplate reader assay; format: functional; settings: NIH-JC2, 20 h
In short: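 The E. coli preculture was grown in Mueller Hinton broth, shaken for 20 h at 30 °C, centrifuged and suspended in saline at 1 × 10^5 cells/mL. The suspension was combined in broth with sample dissolved in DMSO. Incubation was 20 h at 37 °C, with absorbance at 650 nm read on a microplate reader.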

MCF7 = assay: Cytotoxicity against human MCF7 cells after 48 hrs by MTT assay; format: functional, cell-based; settings: MCF7, 48 h
Staphylococcus aureus = assay: Antimicrobial activity against Staphylococcus aureus IFO 12732 after 20 hrs by microplate reader assay; format: functional; settings: IFO 12732, 20 h
In short: (§1)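 Grown in Mueller Hinton broth on a reciprocal shaker for 20 h at 30 °C, then pelleted and resuspended in saline at 1 × 10^5 cells/mL. The suspension was mixed into fresh broth in 96-well plates with test sample in DMSO. Plates were incubated for 20 h at 30 °C, and growth was read as absorbance at 650 nm.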

Bacillus cereus = assay: Antimicrobial activity against Bacillus cereus NBRC 15305 after 20 hrs by microplate reader assay; format: functional; settings: NBRC 15305, 20 h; in short: as §1
HeLa = assay: Cytotoxicity against human HeLa cells after 48 hrs by MTT assay; format: functional, cell-based
Enterococcus faecalis = assay: Antimicrobial activity against Enterococcus faecalis NBRC 100480 after 20 hrs by microplate reader assay; format: functional; settings: NBRC 100480, 20 h; in short: as §1
Bacillus subtilis = assay: Antimicrobial activity against Bacillus subtilis PCI219 after 20 hrs by microplate reader assay; format: functional; settings: PCI219, 20 h; in short: as §1
Candida albicans = assay: Antimicrobial activity against Candida albicans IFO 1594 after 20 hrs by microplate reader assay; format: functional; settings: IFO 1594, 20 h
In short: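 Yeast Nitrogen Base supplemented with 2% glucose was the medium. Cells were shaken for 20 h at 30 °C, pelleted and resuspended in saline at 1 × 10^5 cells/mL. They were mixed in medium with DMSO sample solution in 96-well plates and incubated for 20 h at 30 °C. Growth was measured as absorbance at 650 nm.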

Micrococcus luteus = assay: Antimicrobial activity against Micrococcus luteus ATCC 9343 after 20 hrs by microplate reader assay; format: functional; settings: ATCC 9343, 20 h; in short: as §1

| Structure (SMILES) | MIC (Escherichia coli) [mg/L] | IC50 (MCF7) [µM] | MIC (Staphylococcus aureus) [mg/L] | MIC (Bacillus cereus) [mg/L] | IC50 (HeLa) [µM] | MIC (Enterococcus faecalis) [mg/L] | MIC (Bacillus subtilis) [mg/L] | MIC (Candida albicans) [mg/L] | MIC (Micrococcus luteus) [mg/L] |
| --- | --- | --- | --- | --- | --- | --- | --- | --- | --- |
| C[C@H]1CC[C@@H]2[C@H](C=C[C@H]3[C@H](C)/C=C/C[C@]4(C)C=C(CO)[C@H](C[C@@H](C)O)C[C@]45OC(=O)C(=C5O)C(=O)[C@@]23C)C1 [MAKLAMICIN] | > 50 | 34 | 13 (≈ 24.8 µM) | 6.5 (≈ 12.4 µM) | 17 | 13 (≈ 24.8 µM) | 1.7 (≈ 3.24 µM) | 50 (≈ 95.3 µM) | 0.2 (≈ 0.381 µM) |
| CN(C)[C@@H]1C(O)=C(C(N)=O)C(=O)[C@@]2(O)C(O)=C3C(=O)c4c(O)cccc4[C@@](C)(O)[C@H]3C[C@@H]12.Cl [TETRACYCLINE HYDROCHLORIDE] | 0.8 |  | 0.05 | 1.5 |  | 0.2 | 0.05 |  | 0.1 |
